Experimental data from ChEMBL document CHEMBL2434823, “Design, synthesis and biological activities of some 7-aminocephalosporanic acid derivatives” (Eur J Med Chem, 2013).
Activity calls are given as the source filed them. The calls are words filed in the database; no cut-off is given here.

What was measured:
Bacillus cereus [1] = assay: Antimicrobial activity against Bacillus cereus 702 Roma; format: functional
Procedure, shortened: (§1)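 Compound stocks were 20.000 µg/mL in hexane. DMSO diluted 1:10 served as the solvent control, and ampicillin was the reference drug.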

Saccharomyces cerevisiae [2] = assay: Antimicrobial activity against Saccharomyces cerevisiae RSKK 251; format: functional
Enterococcus faecalis = assay: Antimicrobial activity against Enterococcus faecalis ATCC 29212; format: functional; procedure, shortened: as §1
[3] = system: Yersinia pseudotuberculosis; assay: Antimicrobial activity against Yersinia pseudotuberculosis ATCC 911; format: functional
Procedure, shortened: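 Compounds were dissolved in […] as 20.000 µg/mL stocks. Ampicillin (10 µg) was the reference antibacterial, and DMSO diluted 1:10 was the solvent control.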

Pseudomonas aeruginosa = assay: Antimicrobial activity against Pseudomonas aeruginosa ATCC 43288; format: functional; procedure, shortened: as §1
Candida albicans [4] = assay: Antimicrobial activity against Candida albicans ATCC 60193; format: functional
[5] = system: Mycolicibacterium smegmatis; assay: Antimicrobial activity against Mycobacterium smegmatis ATCC 607; format: functional
Staphylococcus aureus = assay: Antimicrobial activity against Staphylococcus aureus ATCC 25923; format: functional; procedure, shortened: as §1
[6] = target: Urease (Canavalia ensiformis) (UniProt P07374); assay: Inhibition of jack bean urease using urea as substrate assessed as ammonia production at 250 ug/ml after 15 mins relative to control
Procedure, shortened: (§2)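 Jack bean urease in pH 8.2 buffer (100 mM urea, 0.01 M K2HPO4, 1 mM EDTA, 0.01 M LiCl) was incubated with compound for 15 min at room temperature. Ammonia was measured by the indophenol method (phenol/nitroprusside, then NaOH/NaOCl) at A625 after 20 min. Inhibition % = 100 − (OD test/OD control)×100. […] Thiourea was the standard.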

Bacillus cereus [7] = assay: Inhibition of Bacillus cereus metallo beta-lactamase assessed as nitrocefin substrate hydrolysis at 1 mM after 20 mins
Procedure, shortened: (§3)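 Commercial B. cereus metallo-β-lactamase (1.5 µM solution) was combined with nitrocefin (150 µM solution) and compound in 25 mM PIPES pH 7.0 containing 100 µM ZnSO4. A486 was read continuously for 20 min at 37 °C. Residual activity was taken relative to the no-inhibitor control, in triplicate. Screening used 1 mM final; IC50 came from a concentration series. HgCl2 was the positive control.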

[8] = target: Urease (Canavalia ensiformis) (UniProt P07374); assay: Inhibition of jack bean urease using urea as substrate assessed as ammonia production at 100 ug/ml after 15 mins relative to control
Urease = Urease (Canavalia ensiformis, UniProt P07374); assay: Inhibition of jack bean urease using urea as substrate assessed as ammonia production after 15 mins; procedure, shortened: as §2
Candida albicans [9] = assay: Antimicrobial activity against Candida albicans ATCC 60193 at 5 ug; format: functional; conditions: read-out: IZ
Procedure, shortened: (§4)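 Compounds were dissolved in […] as 20.000 µg/mL stocks. Fluconazole (5 µg) was the reference antifungal, and DMSO diluted 1:10 was the solvent control.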

Saccharomyces cerevisiae [10] = assay: Antimicrobial activity against Saccharomyces cerevisiae RSKK 251 at 5 ug; format: functional; conditions: read-out: IZ; procedure, shortened: as §4
[11] = Inhibition of Bacillus cereus metallo beta-lactamase assessed as nitrocefin substrate hydrolysis after 20 mins; procedure, shortened: as §3

Sequence of Urease (Canavalia ensiformis) (P07374 whole entry, looked up): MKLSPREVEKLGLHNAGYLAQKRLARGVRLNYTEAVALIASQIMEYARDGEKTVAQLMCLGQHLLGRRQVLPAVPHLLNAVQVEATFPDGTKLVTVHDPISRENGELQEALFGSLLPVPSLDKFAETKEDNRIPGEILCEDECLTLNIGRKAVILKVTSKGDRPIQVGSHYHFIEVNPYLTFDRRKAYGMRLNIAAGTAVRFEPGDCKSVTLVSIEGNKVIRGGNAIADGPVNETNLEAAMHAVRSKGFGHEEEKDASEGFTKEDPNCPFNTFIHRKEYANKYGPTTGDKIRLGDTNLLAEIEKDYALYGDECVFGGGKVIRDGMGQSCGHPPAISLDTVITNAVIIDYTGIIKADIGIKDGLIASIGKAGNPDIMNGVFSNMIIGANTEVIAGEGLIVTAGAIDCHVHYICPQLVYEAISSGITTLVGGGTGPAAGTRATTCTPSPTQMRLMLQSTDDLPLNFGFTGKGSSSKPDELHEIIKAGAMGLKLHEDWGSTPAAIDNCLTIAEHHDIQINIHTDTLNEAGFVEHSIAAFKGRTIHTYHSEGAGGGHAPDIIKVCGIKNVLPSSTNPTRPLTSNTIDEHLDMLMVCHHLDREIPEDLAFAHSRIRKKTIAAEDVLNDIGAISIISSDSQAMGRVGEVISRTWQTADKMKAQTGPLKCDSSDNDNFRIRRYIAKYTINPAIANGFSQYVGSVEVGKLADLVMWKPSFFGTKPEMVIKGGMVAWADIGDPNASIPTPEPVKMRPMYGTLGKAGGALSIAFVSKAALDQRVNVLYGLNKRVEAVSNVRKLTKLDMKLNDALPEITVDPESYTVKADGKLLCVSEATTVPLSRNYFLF
Sequence of Urease (P07374 whole entry): as the sequence (P07374 whole entry, looked up) above

Compound | inhibition zone (IZ) (Bacillus cereus [1]) | inhibition zone (IZ) (Saccharomyces cerevisiae [2]) | inhibition zone (IZ) (Enterococcus faecalis) | inhibition zone (IZ) [3] | inhibition zone (IZ) (Pseudomonas aeruginosa) | inhibition zone (IZ) (Candida albicans [4]) | inhibition zone (IZ) [5] | inhibition zone (IZ) (Staphylococcus aureus) | inhibition [6] | inhibition (Bacillus cereus [7]) | inhibition [8] | IC50 (Urease) | zone of inhibition at 5 µg/disc (Candida albicans [9]) | zone of inhibition at 5 µg/disc (Saccharomyces cerevisiae [10]) | IC50 [11]
O=S(=O)(Cl)c1ccc(/N=c2/sc(-c3ccc(Cl)cc3)cn2Cc2ccccc2)cc1 | 6 mm | 20 mm | 18 mm | inactive | inactive | 10 mm | 10 mm | 16 mm | – | – | – | – | – | – | –
CC(=O)OCC1=C(C(=O)O)N2C(=O)[C@@H](NS(=O)(=O)c3ccc(NC(=S)Nc4ccccc4)cc3)[C@H]2SC1 | 12 mm | 22 mm | 10 mm | 10 mm | 8 mm | 14 mm | 18 mm | 18 mm | – | – | – | – | – | – | –
CC(=O)OCC1=C(C(=O)O)N2C(=O)[C@@H](NS(=O)(=O)c3ccc(NC(=O)Nc4ccccc4)cc3)[C@H]2SC1 | 10 mm | 8 mm | 8 mm | 8 mm | 6 mm | 8 mm | 10 mm | 15 mm | – | – | – | – | – | – | –
O=S(=O)(Cl)c1ccc(/N=c2/sc(-c3ccc(Cl)cc3)cn2-c2ccccc2)cc1 | 8 mm | 22 mm | 8 mm | inactive | inactive | 10 mm | 12 mm | 18 mm | 3% | – | – | – | – | – | –
CC(=O)OCC1=C(C(=O)O)N2C(=O)[C@@H](NS(=O)(=O)c3ccc(NC(=S)NCc4ccccc4)cc3)[C@H]2SC1 | 8 mm | 10 mm | 10 mm | 8 mm | 6 mm | 8 mm | 16 mm | 15 mm | – | – | – | – | – | – | –
O=S(=O)(Cl)c1ccc(NC(=S)Nc2ccccc2)cc1 | inactive | 15 mm | inactive | inactive | inactive | 8 mm | inactive | 6 mm | 21% | – | – | – | – | – | –
CC(=O)OCC1=C(C(=O)O)N2C(=O)[C@@H](NS(=O)(=O)c3ccc([N+](=O)[O-])cc3)[C@H]2SC1 | 8 mm | inactive | 6 mm | inactive | – | inactive | inactive | 23 mm | 28% | 18% | – | – | – | – | –
O=C(Nc1ccccc1)Nc1ccc(S(=O)(=O)Cl)cc1 | inactive | 15 mm | inactive | inactive | inactive | 8 mm | inactive | 6 mm | 100% | – | 39.3% | 388 µM | – | – | –
Nc1ccc(S(=O)(=O)Cl)cc1 | 15 mm | 20 mm | 12 mm | 12 mm | 28 mm | 13 mm | 10 mm | 18 mm | – | – | – | – | – | – | –
CC(=O)OCC1=C(C(=O)O)N2C(=O)[C@@H](NS(=O)(=O)c3ccc(/N=C4/SC(=O)CN4Cc4ccccc4)cc3)[C@H]2SC1 | 8 mm | 18 mm | 10 mm | 8 mm | 8 mm | 10 mm | 16 mm | 22 mm | – | – | – | – | – | – | –
OC(Cn1cncn1)(Cn1cncn1)c1ccc(F)cc1F [FLUCONAZOLE] | – | – | – | – | – | – | – | – | – | – | – | – | 25 mm | > 25 mm | –
O=C(NCc1ccccc1)Nc1ccc(S(=O)(=O)Cl)cc1 | 18 mm | 20 mm | 16 mm | 25 mm | 20 mm | 18 mm | 15 mm | 30 mm | 23% | – | – | – | – | – | –
O=C(Cl)CN1CCN(c2ccc([N+](=O)[O-])cc2F)CC1 | 8 mm | 30 mm | 8 mm | inactive | inactive | 15 mm | inactive | 15 mm | 25% | – | – | – | – | – | –
MERCURIC CHLORIDE [listing 1 of 2 here] | – | – | – | – | – | – | – | – | – | 76% | – | – | – | – | –
CC(=O)OCC1=C(C(=O)O)N2C(=O)[C@@H](NS(=O)(=O)c3ccc(NC(=O)NCc4ccccc4)cc3)[C@H]2SC1 | 10 mm | 10 mm | 10 mm | 10 mm | 8 mm | 10 mm | 14 mm | 18 mm | – | – | – | – | – | – | –
CC(=O)OCC1=C(C(=O)O)N2C(=O)[C@@H](NC(=O)CN3CCN(c4ccc([N+](=O)[O-])cc4F)CC3)[C@H]2SC1 | 10 mm | 30 mm | 8 mm | 6 mm | inactive | 15 mm | 22 mm | 18 mm | – | 24% | – | – | – | – | 1170 µM
CC(=O)OCC1=C(C(=O)O)N2C(=O)[C@@H](NS(=O)(=O)c3ccc(/N=c4/sc(-c5ccc(Cl)cc5)cn4Cc4ccccc4)cc3)[C@H]2SC1 | inactive | inactive | 8 mm | 8 mm | 8 mm | 10 mm | inactive | 22 mm | – | 64% | – | – | – | – | 543 µM
CN[C@@H]1[C@H](O[C@H]2[C@H](O[C@H]3[C@H](O)[C@@H](O)[C@H](N=C(N)N)[C@@H](O)[C@@H]3N=C(N)N)O[C@@H](C)[C@]2(O)C=O)O[C@@H](CO)[C@H](O)[C@H]1O [STREPTOMYCIN] | – | – | – | – | – | – | 35 mm | – | – | – | – | – | – | – | –
MERCURIC CHLORIDE [listing 2 of 2 here] | – | – | – | – | – | – | – | – | – | – | – | – | – | – | 93 µM
O=C1CN(Cc2ccccc2)/C(=N\c2ccc(S(=O)(=O)Cl)cc2)S1 | 10 mm | 18 mm | 10 mm | inactive | inactive | 10 mm | 12 mm | 18 mm | – | – | – | – | – | – | –
O=S(=O)(Cl)c1ccc(/N=c2/oc(-c3ccc(Cl)cc3)cn2Cc2ccccc2)cc1 | 6 mm | 10 mm | 8 mm | inactive | inactive | 8 mm | 12 mm | 18 mm | 21% | – | – | – | – | – | –
CC(=O)OCC1=C(C(=O)O)N2C(=O)[C@@H](NS(=O)(=O)c3ccc(N)cc3)[C@H]2SC1 | 18 mm | 20 mm | 16 mm | 12 mm | 30 mm | 14 mm | 12 mm | 20 mm | 1% | – | – | – | – | – | –
O=S(=O)(Cl)c1ccc(NC(=S)NCc2ccccc2)cc1 | 18 mm | 8 mm | 16 mm | 25 mm | 20 mm | 8 mm | 17 mm | 30 mm | – | – | – | – | – | – | –
CC(=O)OCC1=C(C(=O)O)N2C(=O)[C@@H](NS(=O)(=O)c3ccc(/N=c4/sc(-c5ccc(Cl)cc5)cn4-c4ccccc4)cc3)[C@H]2SC1 | 8 mm | 14 mm | inactive | 6 mm | 6 mm | 10 mm | 16 mm | inactive | 15% | – | – | – | – | – | –
